Experimental data taken from ChEMBL document CHEMBL1629663, “Postantibiotic effects of telavancin against 16 gram-positive organisms” (Antimicrob Agents Chemother, 2009).
≈ marks a conversion by molar mass, not a printed value.

Legend:
Type in all cases: functional
Staphylococcus aureus [1] = test: Antimicrobial activity against vancomycin-intermediate-, methicillin-resistant Staphylococcus aureus 1287 assessed as time required to induce post antibiotic sub-MIC effect at 0.3 times MIC […] by plate counting method
Procedure, shortened: (§1)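 PAE was first induced with 10× MIC for 1 h at 35°C (inoculum about 5 × 10^6 CFU/ml, Mueller-Hinton broth) and ended by 1:1,000 dilution. Cultures were then split and given 0.2, 0.3 or 0.4× MIC, with one tube left without drug. Viable counts were taken before exposure, after dilution, then every 2 h until McFarland no. 1 turbidity. Two separate experiments, each with a new inoculum.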

Staphylococcus aureus [2] = test: Antimicrobial activity against heterogenous vancomycin-intermediate-, methicillin-resistant Staphylococcus aureus 618 by microdilution method
Streptococcus agalactiae [3] = test: Antimicrobial activity against Streptococcus agalactiae HMC 5 assessed as time required to induce sub-MIC effect at 0.2 times MIC exposed for 2 hrs by plate counting method
Procedure, shortened: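 Unexposed Mueller-Hinton broth cultures (about 5 × 10^6 CFU/ml, 35°C) were handled as in the PA-SME set but without the 10× MIC pre-exposure. They were diluted 1:1,000, then given telavancin at final 0.2, 0.3 or 0.4× MIC, with a drug-free control. Viable counts were taken every 2 h until McFarland no. 1 turbidity. Effect duration comes from log10 CFU/ml-time plots; two separate experiments with new inocula.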

Staphylococcus aureus [4] = test: Antimicrobial activity against heterogenous vancomycin-intermediate-, methicillin-resistant Staphylococcus aureus 618 assessed as time required to induce sub-MIC effect at 0.2 times MIC exposed for 2 hrs by plate counting method
Procedure, shortened: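 SME, viable plate count method: no prior drug exposure. About 5 × 10^6 CFU/ml in Mueller-Hinton broth at 35°C received 0.2, 0.3 or 0.4× MIC, alongside a drug-free tube. Counts were taken at the start, then every 2 h until McFarland no. 1 turbidity, as log10 CFU/ml against time. Two separate experiments, each with a new inoculum.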

Staphylococcus aureus [5] = test: Antimicrobial activity against vancomycin-intermediate-, methicillin-resistant Staphylococcus aureus 1984 by microdilution method
Staphylococcus aureus [6] = test: Antimicrobial activity against vancomycin-susceptible-, methicillin-resistant Staphylococcus aureus 1130 assessed as time required to induce sub-MIC effect at 0.3 times MIC exposed for 2 hrs by plate counting method
Procedure, shortened: (§2)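 Sub-MIC effect: cultures not preexposed to drug were diluted and handled as in the PA-SME procedure in Mueller-Hinton broth with final 0.2, 0.3 or 0.4× MIC, plus a drug-free control. Viable plate counts were taken every 2 h until McFarland 1 turbidity. Duration was derived from growth curves. Two experiments were run, each with a new inoculum.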

Staphylococcus aureus [7] = test: Antimicrobial activity against heterogenous vancomycin-intermediate-, methicillin-resistant Staphylococcus aureus 873 assessed as time required to induce post antibiotic sub-MIC effect at 0.3 times MIC […] by plate counting method; procedure, shortened: as §1
Streptococcus agalactiae [8] = test: Antimicrobial activity against Streptococcus agalactiae HMC 5 assessed as post-antibiotic effect at 10 times MIC pre-exposed to Telavancin for 1 hr by plate counting method
Procedure, shortened: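 Organisms were suspended in Mueller-Hinton broth from overnight blood agar colonies at about 5 × 10^6 CFU/ml. Cultures were exposed to telavancin at 10× MIC for 1 h at 35°C in a shaking water bath, then diluted 1:1,000 to remove the drug, with an untreated growth control. Viable counts were taken before exposure, at 0 h, then every 2 h until McFarland no. 1 turbidity. PAE = T − C, the time to a 1 log10 rise. Two experiments.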

Staphylococcus aureus [9] = test: Antimicrobial activity against vancomycin-susceptible-, methicillin-resistant Staphylococcus aureus 1130 assessed as time required to induce post antibiotic sub-MIC effect at 0.4 times MIC […] by plate counting method
Procedure, shortened: (§3)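 After 1 h preexposure to 10× MIC at 35°C and 1:1,000 dilution, cultures were split, and drug was re-added to final 0.2, 0.3 or 0.4× MIC, with a drug-free tube. Viable counts were taken every 2 h until McFarland 1 turbidity. Duration was derived from log10 CFU/ml versus time curves. Two experiments were run, each with a new inoculum.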

Streptococcus pyogenes = test: Antimicrobial activity against Streptococcus pyogenes HMC 414 assessed as time required to induce post antibiotic sub-MIC effect at 0.3 times MIC exposed for […] by plate counting method
Procedure, shortened: (§4)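 Mueller-Hinton broth cultures of about 5 × 10^6 CFU/ml were pre-exposed to telavancin at 10× MIC for 1 h at 35°C, then diluted 1:1,000. Telavancin was re-added to final 0.2, 0.3 or 0.4× MIC, alongside a drug-free tube. Viable counts were taken before exposure, after dilution, then every 2 h until McFarland no. 1 turbidity. Duration comes from log10 CFU/ml-versus-time plots; two separate experiments with fresh inocula.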

Staphylococcus aureus [10] = test: Antimicrobial activity against vancomycin-intermediate-, methicillin-resistant Staphylococcus aureus 1984 assessed as post-antibiotic effect at 10 times MIC pre-exposed to Telavancin for 1 hr by plate counting method
Procedure, shortened: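 Viable plate count method in Mueller-Hinton broth. Direct colony suspension inoculum of about 5 × 10^6 CFU/ml was exposed to 10× MIC for 1 h at 35°C in a shaking water bath, then diluted 1:1,000 to remove drug. Counts were taken before exposure, at 0 h, then every 2 h until McFarland no. 1 turbidity. PAE = T − C, the time to a 1 log10 rise versus an unexposed growth control.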

Staphylococcus aureus [11] = test: Antimicrobial activity against vancomycin-intermediate-, methicillin-resistant Staphylococcus aureus 1984 assessed as time required to induce post antibiotic sub-MIC effect at 0.4 times MIC […] by plate counting method; procedure, shortened: as §1
Enterococcus faecalis [12] = test: Antimicrobial activity against Enterococcus faecalis HMC 571 assessed as time required to induce post antibiotic sub-MIC effect at 0.3 times MIC […] by plate counting method; procedure, shortened: as §4
Staphylococcus aureus [13] = test: Antimicrobial activity against vancomycin-susceptible-, methicillin-resistant Staphylococcus aureus ATCC 33591 assessed as time required to induce post antibiotic sub-MIC effect at 0.3 times MIC […] by plate counting method; procedure, shortened: as §3
Enterococcus faecalis [14] = test: Antimicrobial activity against Enterococcus faecalis ATCC 29212 assessed as time required to induce post antibiotic sub-MIC effect at 0.4 times MIC […] by plate counting method; procedure, shortened: as §4
Staphylococcus aureus [15] = test: Antimicrobial activity against vancomycin-susceptible-, methicillin-resistant Staphylococcus aureus 1306 assessed as time required to induce post antibiotic sub-MIC effect at 0.2 times MIC pre-exposed to Telavancin […] by plate counting method; procedure, shortened: as §3
Staphylococcus aureus [16] = test: Antimicrobial activity against vancomycin-resistant-, methicillin-resistant Staphylococcus aureus 510 assessed as time required to induce sub-MIC effect at 0.4 times MIC exposed for 2 hrs by plate counting method; procedure, shortened: as §2
Staphylococcus aureus [17] = test: Antimicrobial activity against vancomycin-susceptible-, methicillin-resistant Staphylococcus aureus ATCC 33591 assessed as time required to induce sub-MIC effect at 0.4 times MIC exposed for 2 hrs by plate counting method; procedure, shortened: as §2

What does the source list for CCCCCCCCCCNCCN[C@@]1(C)C[C@H](O[C@H]2[C@H](Oc3c4cc5cc3Oc3ccc(cc3Cl)[C@@H](O)[C@@H](NC(=O)[C@@H](CC(C)C)NC)C(=O)N[C@@H](CC(N)=O)C(=O)N[C@H]5C(=O)N[C@H]3C(=O)N[C@H](C(=O)N[C@H](C(=O)O)c5cc(O)c(CNCP(=O)(O)O)c(O)c5-c5cc3ccc5O)[C@H](O)c3ccc(c(Cl)c3)O4)O[C@H](CO)[C@@H](O)[C@@H]2O)O[C@@H](C)[C@H]1O [TELAVANCIN]?
PAE (Staphylococcus aureus [1]): 8.6 h; MIC (Staphylococcus aureus [2]): 0.12 µg/mL (≈ 0.0684 µM); PAE (Streptococcus agalactiae [3]): 0.2 h; PAE (Staphylococcus aureus [4]): 0.3 h; MIC (Staphylococcus aureus [5]): 0.25 µg/mL (≈ 0.142 µM); PAE (Staphylococcus aureus [6]): 2 h; PAE (Staphylococcus aureus [7]): 4.8 h; PAE (Streptococcus agalactiae [8]): 0.4 h; PAE (Staphylococcus aureus [9]): > 10 h; PAE (Streptococcus pyogenes): > 10.7 h; PAE (Staphylococcus aureus [10]): 0.9 h; PAE (Staphylococcus aureus [11]): > 10 h; PAE (Enterococcus faecalis [12]): 7.2 h; PAE (Staphylococcus aureus [13]): > 10 h; PAE (Enterococcus faecalis [14]): > 10.7 h; PAE (Staphylococcus aureus [15]): 2.9 h; PAE (Staphylococcus aureus [16]): 3.6 h; PAE (Staphylococcus aureus [17]): 2.3 h
